IC50 and EC50 data for 11 compounds are collected here from ChEMBL document CHEMBL1142581, “Resveratrol derivatives from the roots of Vitis thunbergii” (J Nat Prod, 2005).

Test [1] can be described thus: Antiplatelet activity against citreated rabbit platelet assessed as arachidonic acid-induced platelet aggregation. In kind it is functional, cell-based. Particulars: Oryctolagus cuniculus. In a few lines: (§1)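 Washed platelets from fresh rabbit blood, preincubated 2 min at 37 °C with various compound concentrations or 0.5% DMSO (control), then challenged with arachidonic acid or U46619. Turbidimetric aggregation: platelet suspension set as 0% and platelet-free Tyrode solution as 100%. Inhibition % = [1 − sample/control aggregation] × 100. IC50 reported as mean ± SD (n=4).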

A short description of test [2]: Antioxidant activity assessed as ABTS radical scavenging activity. Type of test: functional. Summed up:
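ABTS radical cation generated from 7.5 mM ABTS with 2.5 mM […], then diluted. Various concentrations of vehicle, test agents or Trolox (positive control) were mixed with an equal volume of the diluted radical solution for 6 min. Remaining radical was read as absorbance at 734 nm. EC50 calculated, mean ± SD (n=6).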

A short description of test [3]: Antiplatelet activity against citreated rabbit platelet assessed as inhibition of 9,11-dideoxy-11 alpha, 9 alpha epoxy-methanoprostaglandin F2alpha-induced platelet aggregation. Particulars: Oryctolagus cuniculus. In kind it is functional, cell-based. In a few lines: as §1

Where only a bound is given, the exact number is not on record here.

For orientation: IC50 means the concentration at which inhibition is half-maximal. What is called EC50 is the midpoint of the concentration-response curve. Turning to `Oc1ccc([C@H]2Oc3cc(O)cc(/C=C/c4ccc5c(c4)[C@H](c4cc(O)cc6c4[C@H](c4cc(O)cc(O)c4)[C@@H](c4ccc(O)cc4)O6)[C@H](c4ccc(O)cc4)O5)c3[C@@H]2c2cc(O)cc(O)c2)cc1`, the IC50 in test [1] was 5.7 µM; in test [3] it was 3.9 µM. Moreover, the EC50 in test [2] was 4.8 µM.

Turning to `O=Cc1ccc2c(c1)C(c1cc(O)cc3c1[C@H](c1cc(O)cc(O)c1)[C@@H](c1ccc(O)cc1)O3)[C@H](c1ccc(O)cc1)O2` (some centres undefined), the IC50 in test [1] came to 7 µM; in test [3], 3.1 µM. Moreover, the EC50 in test [2] came to 4.4 µM.

As for `Oc1ccc(/C=C/c2cc(O)cc3c2[C@H](c2cc(O)cc(O)c2)[C@@H](c2ccc(O)cc2)O3)cc1`, the IC50 in test [1] and in test [3] was greater than 100 µM throughout. Further, the EC50 in test [2] came to 2.8 µM.

Take `Oc1ccc([C@@H]2c3c(O)cc4c5c3[C@@H]([C@@H](c3ccc(O)cc3)c3c(O)cc(O)cc3[C@@H]5[C@@H](c3ccc(O)cc3)O4)[C@H]2c2cc(O)cc(O)c2)cc1` [AMPELOPSIN C]: the concentration for half-maximal inhibition (IC50) in test [1] came to 8.1 µM; in test [3], 5.9 µM. The EC50 in test [2] stood at 5.4 µM.

Regarding `CC(=O)Oc1ccccc1C(=O)O` [ASPIRIN], in test [1], the IC50 turned out to be 32.7 µM.

Regarding `Oc1ccc(/C=C/c2cc(O)cc3c2[C@@H](c2cc(O)cc4c2[C@H](c2cc(O)cc5c2[C@@H](c2cc(O)cc(O)c2)[C@H](c2ccc(O)cc2)O5)[C@@H](c2ccc(O)cc2)O4)[C@H](c2ccc(O)cc2)O3)cc1` [MIYABENOL A], the results for the concentration for half-maximal inhibition (IC50) in test [1] and in test [3] were 9 µM and 7.5 µM, respectively. Also, the EC50 in test [2] came out at 6.6 µM.

Take `Cc1c(C)c2c(c(C)c1O)CCC(C)(C(=O)O)O2` (centres undefined) [TROLOX]: the EC50 in test [2] is 28.4 µM.

Turning to `Oc1ccc([C@H]2c3c(O)cc(O)cc3[C@H]3c4c(cc(O)cc4[C@@H]2c2cc(/C=C/c4cc(O)cc5c4[C@H](c4cc(O)cc(O)c4)[C@@H](c4ccc(O)cc4)O5)ccc2O)O[C@@H]3c2ccc(O)cc2)cc1` [VITISIN A], the IC50 in test [1] turned out to be 10.3 µM; in test [3], 13.3 µM. Also, the 50% effective concentration (EC50) in test [2] was determined as 13.8 µM.

For the compound `O=Cc1ccc(O)c([C@H]2c3cc(O)cc4c3[C@H](c3cc(O)cc(O)c3[C@@H]2c2ccc(O)cc2)[C@@H](c2ccc(O)cc2)O4)c1` [VITISINOL B], the IC50 in test [1] was greater than 100 µM; in test [3] it was 7.8 µM. The EC50 in test [2] came out at 3.6 µM.

For `O=C1C=C(/C=C/c2ccc(O)cc2)C[C@@H](c2cc(O)cc(O)c2)[C@H](c2ccc(O)cc2)C1` [VITISINOL C], the IC50 was determined as 13.4 µM in test [1] and 10.5 µM in test [3]. Besides, the EC50 in test [2] stood at 4.5 µM.

For the compound `O=C1C=C(/C=C/c2ccc(O)cc2)[C@H]2C(=O)[C@@H]1[C@H](c1ccc(O)cc1)[C@H]2c1cc(O)cc(O)c1` [VITISINOL D], the IC50 is 15 µM in test [1] and 5.7 µM in test [3]. The EC50 in test [2] turned out to be 4.1 µM.
